Reference: ChEMBL document CHEMBL1926565, “Synthesis, antiproliferative activities and telomerase inhibition evaluation of novel asymmetrical 1,2-disubstituted amidoanthraquinone derivatives” (Eur J Med Chem, 2012)
pIC50: −log10 of the molar value. Activity calls are given as the source filed them. No cut-off for these calls is given here.

How the values were obtained:
[1] = Growth of human H1299 cells at 1 uM after 48 hrs by MTT assay; details: NCI-H1299, 48 h
[2] = target: Telomerase reverse transcriptase (Homo sapiens) (UniProt O14746); assay: Residual activity of human TERT in H1299 cells at 100 uM after 24 hrs by SEAP reporter gene assay
[3] = target: Telomerase reverse transcriptase (Homo sapiens) (UniProt O14746); assay: Residual activity of human TERT in H1299 cells at 1 uM after 24 hrs by SEAP reporter gene assay
[4] = target: Telomerase reverse transcriptase (Homo sapiens) (UniProt O14746); assay: Inhibition of telomerase activity in human H1299 cell free extract at 10 uM by modified TRAP assay
In short: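 TRAP assay using total cell lysate from H1299 lung cancer cells as the telomerase source, with protein measured against BSA standards. Compounds tested at 10 µM. Controls were lysate without inhibitor (positive) and RNase A-treated extract without inhibitor (negative).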

[5] = Growth of human H1299 cells at 100 uM 48 hrs by MTT assay; details: NCI-H1299, 48 h
PC-3 = assay: Cytotoxicity against human PC3 cells after 48 hrs by SRB assay; assay type: functional, cell-based; details: PC-3, 48 h
In short: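 PC-3 cells grown in RPMI1640 with 10% FBS at 37 °C, 5% CO₂. Seeded in medium with 5% FBS; after 24 h, one plate fixed with 10% TCA as T₀. Compound or 0.1% DMSO vehicle added for 48 h, then TCA fixation and 0.4% SRB in 1% acetic acid. Dye solubilized in 10 mM Trizma base, absorbance read at 515 nm. IC50 is the concentration giving 50% reduction of the protein gain in controls.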

[6] = target: Telomerase reverse transcriptase (Homo sapiens) (UniProt O14746); assay: Residual activity of human TERT in H1299 cells at 10 uM after 24 hrs by SEAP reporter gene assay
[7] = Growth of human H1299 cells at 10 uM after 48 hrs by MTT assay; details: NCI-H1299, 48 h

Telomerase reverse transcriptase (Homo sapiens), sequence (O14746 whole entry): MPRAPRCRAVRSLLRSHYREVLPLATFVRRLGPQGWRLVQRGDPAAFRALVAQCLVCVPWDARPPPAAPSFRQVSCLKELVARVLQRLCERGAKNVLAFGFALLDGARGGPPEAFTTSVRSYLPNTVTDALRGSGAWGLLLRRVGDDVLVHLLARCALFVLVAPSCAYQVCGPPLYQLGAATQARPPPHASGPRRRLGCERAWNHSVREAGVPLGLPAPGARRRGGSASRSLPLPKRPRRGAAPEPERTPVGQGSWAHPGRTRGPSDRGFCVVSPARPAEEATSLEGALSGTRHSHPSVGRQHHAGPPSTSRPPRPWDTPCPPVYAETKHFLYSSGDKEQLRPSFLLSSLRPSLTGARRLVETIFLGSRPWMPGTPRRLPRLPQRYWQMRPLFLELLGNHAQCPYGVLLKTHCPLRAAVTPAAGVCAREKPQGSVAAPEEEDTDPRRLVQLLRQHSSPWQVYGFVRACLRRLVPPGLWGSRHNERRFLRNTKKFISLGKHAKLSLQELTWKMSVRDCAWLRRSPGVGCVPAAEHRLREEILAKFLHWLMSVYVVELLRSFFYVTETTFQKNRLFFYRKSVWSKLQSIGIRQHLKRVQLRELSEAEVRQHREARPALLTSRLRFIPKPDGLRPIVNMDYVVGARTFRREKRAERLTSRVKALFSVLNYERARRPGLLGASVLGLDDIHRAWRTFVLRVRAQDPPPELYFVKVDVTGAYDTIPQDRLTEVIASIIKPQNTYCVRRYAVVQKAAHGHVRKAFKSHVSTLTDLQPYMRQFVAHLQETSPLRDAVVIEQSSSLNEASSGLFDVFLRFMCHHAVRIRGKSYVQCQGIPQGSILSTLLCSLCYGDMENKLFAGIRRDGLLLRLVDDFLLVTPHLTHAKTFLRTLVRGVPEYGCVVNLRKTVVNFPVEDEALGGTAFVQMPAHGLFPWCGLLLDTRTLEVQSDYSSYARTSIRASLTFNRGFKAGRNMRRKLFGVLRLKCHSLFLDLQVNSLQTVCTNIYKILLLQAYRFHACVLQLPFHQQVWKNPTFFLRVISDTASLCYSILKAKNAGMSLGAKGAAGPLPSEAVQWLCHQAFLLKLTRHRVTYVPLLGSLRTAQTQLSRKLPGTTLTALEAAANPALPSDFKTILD

residual activity [2] [%]	residual activity [3] [%]	inhibition [4]	residual activity [6] [%]	Compound	growth, % of control at 1 µM [1] [%]	growth, % of control at 100 µM [5] [%]	pIC50 (PC-3)	growth, % of control at 10 µM [7] [%]
0	98	inactive	0	Cc1ccccc1C(=O)Nc1c(NC(=O)CCl)ccc2c1C(=O)c1ccccc1C2=O	73	0	5.44	0
0	81	inactive	2	Cc1cc(C(=O)Nc2c(NC(=O)CCl)ccc3c2C(=O)c2ccccc2C3=O)c(C)o1	96	0	5.37	2
				COc1cccc2c1C(=O)c1c(O)c3c(c(O)c1C2=O)C[C@@](O)(C(=O)CO)C[C@@H]3O[C@H]1C[C@H](N)[C@H](O)[C@H](C)O1 [DOXORUBICIN]			6.60	
13	15	inactive	13	O=C(CCl)Nc1ccc2c(c1NC(=O)CCl)C(=O)c1ccccc1C2=O	8	0	5.92	0
9	99	inactive	78	Cc1ccc(C(=O)Nc2c(NC(=O)CN(C)C)ccc3c2C(=O)c2ccccc2C3=O)cc1	106	0	5.41	88
13	15	inactive	13	Nc1c(NC(=O)CCl)ccc2c1C(=O)c1ccccc1C2=O	8	0	5.78	0
30	108	inactive	97	O=C(CCl)Nc1ccc2c(c1NC(=O)CCCCl)C(=O)c1ccccc1C2=O	100	62	5.95	116
2	93	inactive	4	O=C(CCl)Nc1ccc2c(c1NC(=O)c1ccccc1C(F)(F)F)C(=O)c1ccccc1C2=O	93	0	5.47	3
12	88	inactive	72	Cc1ccc(C(=O)Nc2c(NC(=O)CN3CCSCC3)ccc3c2C(=O)c2ccccc2C3=O)cc1	85	20	4.72	69
15	96	inactive	94	O=C(CCCl)Nc1ccc2c(c1NC(=O)CCCl)C(=O)c1ccccc1C2=O	101	5	< 4.70	83
3	98	inactive	54	Cc1ccc(C(=O)Nc2c(NC(=O)CN3CCOCC3)ccc3c2C(=O)c2ccccc2C3=O)cc1	81	15	< 4.70	56
0	99	inactive	4	O=C(CCl)Nc1ccc2c(c1NC(=O)c1cccc(C(F)(F)F)c1)C(=O)c1ccccc1C2=O	94	3	5.25	5
2	84	inactive	2	O=C(CCl)Nc1ccc2c(c1NC(=O)c1ccco1)C(=O)c1ccccc1C2=O	80	2	5.61	0
1	81	inactive	5	O=C(CCl)Nc1ccc2c(c1NC(=O)c1ccccc1Cl)C(=O)c1ccccc1C2=O	101	0	5.51	6
4	98	inactive	6	O=C(CCl)Nc1ccc2c(c1NC(=O)c1ccc(Cl)cc1)C(=O)c1ccccc1C2=O	92	4	< 4.70	5
2	5	inactive	3	O=C(CCl)Nc1ccc2c(c1NC(=O)c1cccs1)C(=O)c1ccccc1C2=O	0	0	5.58	2
2	105	inactive	5	O=C(CCl)Nc1ccc2c(c1NC(=O)c1ccccc1F)C(=O)c1ccccc1C2=O	78	0	< 4.70	2
0	11	inactive	2	O=C(CCl)Nc1ccc2c(c1NC(=O)c1ccc(F)cc1)C(=O)c1ccccc1C2=O	10	0	5.50	4
0	116	inactive	0	Cc1cccc(C(=O)Nc2c(NC(=O)CCl)ccc3c2C(=O)c2ccccc2C3=O)c1	72	0	5.42	0
15	96	inactive	94	O=C(CCl)Nc1ccc2c(c1NC(=O)c1ccccc1)C(=O)c1ccccc1C2=O	101	5	6.02	83
6	85	inactive	8	O=C(CCl)Nc1ccc2c(c1NC(=O)c1ccc(C(F)(F)F)cc1)C(=O)c1ccccc1C2=O	86	0	5.18	6
9	97	inactive	64	Cc1ccc(C(=O)Nc2c(NC(=O)CN3CCN(c4ccccn4)CC3)ccc3c2C(=O)c2ccccc2C3=O)cc1	105	6	< 4.70	100
19	87	inactive	79	Cc1ccc(C(=O)Nc2c(NC(=O)CN3CCN(c4ncccn4)CC3)ccc3c2C(=O)c2ccccc2C3=O)cc1	102	59	< 4.70	91
10	100	inactive	76	Cc1ccc(C(=O)Nc2c(NC(=O)CN(C)CC3OCCO3)ccc3c2C(=O)c2ccccc2C3=O)cc1	104	3	5.84	88
8	85	inactive	70	Cc1ccc(C(=O)Nc2c(NC(=O)CN3CCCCC3)ccc3c2C(=O)c2ccccc2C3=O)cc1	86	10	< 4.70	70
1	93	inactive	8	O=C(CCl)Nc1ccc2c(c1NC(=O)Cc1ccc(F)cc1)C(=O)c1ccccc1C2=O	88	6	< 4.70	7
				O=C1c2c(O)ccc(O)c2C(=O)c2c(NCCNCCO)ccc(NCCNCCO)c21 [MITOXANTRONE]			6.54	
